From ChEMBL document CHEMBL1148376, “Synthesis, monoamine transporter binding properties, and behavioral pharmacology of a series of 3beta-(substituted phenyl)-2beta-(3'-substituted isoxazol-5-yl)tropanes” (J Med Chem, 2004)
Activity calls are given as the source filed them. The rule behind the calls is not given here.

Experiments:
[1] = molecular target: Sodium-dependent dopamine transporter (Rattus norvegicus, UniProt P23977); assay: Inhibitory concentration required to inhibit dopamine transporter DAT was determined by using [3H]WIN-35428 radioligand
In short: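 Competition binding at the DAT with 0.5 nM [3H]WIN35,428 (final concentration). Other procedures follow earlier published methods.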

Mus musculus [2] = assay: Percent change in locomotor activity in mice at 3 mg/kg i.p. in 1 h.; assay type: functional; details: route intraperitoneal
In short: (§1)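 Mice habituated 1/2 h to photocell activity chambers, then injected ip with compound homogenized in 0.5% methyl cellulose (10 mL/kg); vehicle controls; N = 5 or 6 per dose. Photobeam interruptions recorded in 10-min bins for 4 h, grouped into 1-h bins; one-way ANOVA with Newman-Keuls post hoc test (p < 0.05).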

Mus musculus [3] = assay: Percent change in locomotor activity in mice at 3 mg/kg i.p. in 2 h.; assay type: functional; details: route intraperitoneal; in short: as §1
Mus musculus [4] = assay: Percent change in locomotor activity in mice at 3 mg/kg i.p. in 3 h.; assay type: functional; details: route intraperitoneal; in short: as §1
Mus musculus [5] = assay: Percent change in locomotor activity in mice at 3 mg/kg i.p. in 4 h.; assay type: functional; details: route intraperitoneal; in short: as §1
Mus musculus [6] = assay: Percent change from vehicle in locomotor activity in mice at 30 mg/kg (ip) in 1 h; assay type: functional
Mus musculus [7] = assay: Percent change from vehicle in locomotor activity in mice at 30 mg/kg (ip) in 2 h; assay type: functional
Mus musculus [8] = assay: Percent change from vehicle in locomotor activity in mice at 30 mg/kg (ip) in 3 h; assay type: functional
Mus musculus [9] = assay: Percent change from vehicle in locomotor activity in mice at 30 mg/kg (ip) in 4 h; assay type: functional
Mus musculus [10] = assay: Percent change from vehicle in locomotor activity in mice at 0.3 mg/kg (ip) in 1 h; assay type: functional
Mus musculus [11] = assay: Percent change from vehicle in locomotor activity in mice at 0.3 mg/kg (ip) in 2 h; assay type: functional
Mus musculus [12] = assay: Percent change from vehicle in locomotor activity in mice at 0.3 mg/kg (ip) in 3 h; assay type: functional
Mus musculus [13] = assay: Percent change from vehicle in locomotor activity in mice at 0.3 mg/kg (ip) in 4 h; assay type: functional
Mus musculus [14] = assay: Percent change in locomotor activity in mice at 1 mg/kg i.p. in 1 h.; assay type: functional; details: route intraperitoneal
Mus musculus [15] = assay: Percent change in locomotor activity in mice at 1 mg/kg i.p. in 2 h.; assay type: functional; details: route intraperitoneal; in short: as §1
Mus musculus [16] = assay: Percent change locomotor activity in mice at 1 mg/kg i.p. in 3 h.; assay type: functional; details: route intraperitoneal; in short: as §1
Mus musculus [17] = assay: Percent change in locomotor activity in mice at 1 mg/kg i.p. in 4 h.; assay type: functional; details: route intraperitoneal; in short: as §1
Mus musculus [18] = assay: Percent change from vehicle in locomotor activity in mice at 10 mg/kg (ip) in 1 h; assay type: functional
Mus musculus [19] = assay: Percent change from vehicle in locomotor activity in mice at 10 mg/kg (ip) in 2 h; assay type: functional
Mus musculus [20] = assay: Percent change from vehicle in locomotor activity in mice at 10 mg/kg (ip) in 3 h; assay type: functional
Mus musculus [21] = assay: Percent change from vehicle in locomotor activity in mice at 10 mg/kg (ip) in 4 h; assay type: functional
Mus musculus [22] = species on record: Mus musculus; assay: Effective dose was evaluated for locomotor activity in mice in the peak hour; No stimulation; assay type: functional, organism-based
[23] = molecular target: Norepinephrine transporter (Rattus norvegicus, UniProt Q9WTR4); assay: Binding affinity towards norepinephrine transporter was determined by using [3H]nisoxetine radioligand
In short: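 Competition binding at the NET with 0.5 nM [3H]nisoxetine (final concentration). Other procedures follow earlier published methods.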

Rattus norvegicus [24] = assay: Drug discrimination effect of compound in rats, expressed as percent of rats choosing the cocaine lever at dose 10 mg/kg (ip); assay type: functional
Rattus norvegicus [25] = assay: Drug discrimination effect of compound in rats, expressed as percent of rats choosing the cocaine lever at dose 17 mg/kg (ip); assay type: functional
Rattus norvegicus [26] = assay: Drug discrimination effect of compound in rats, expressed as percent of rats choosing the cocaine lever at dose 3 mg/kg (ip); assay type: functional
Rattus norvegicus [27] = assay: Drug discrimination effect of compound in rats, expressed as percent of rats choosing the cocaine lever at dose 30 mg/kg (ip); assay type: functional
[28] = molecular target: Sodium-dependent serotonin transporter (Rattus norvegicus, UniProt P31652); assay: Inhibitory concentration required to inhibit serotonin transporter 5-HTT was determined by using [3H]paroxetine radioligand
In short: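 Competition binding at the 5-HTT with 0.2 nM [3H]paroxetine (final concentration). Other procedures follow earlier published methods.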

Mus musculus [29] = assay: Percent change from vehicle in locomotor activity in mice at 17 mg/kg (ip) in 3 h; assay type: functional
Mus musculus [30] = assay: Percent change from vehicle in locomotor activity in mice at 5.6 mg/kg (ip) in 1 h; assay type: functional
Mus musculus [31] = assay: Percent change from vehicle in locomotor activity in mice at 5.6 mg/kg (ip) in 2 h; assay type: functional
Mus musculus [32] = assay: Percent change from vehicle in locomotor activity in mice at 5.6 mg/kg (ip) in 3 h; assay type: functional
Mus musculus [33] = assay: Percent change from vehicle in locomotor activity in mice at 5.6 mg/kg (ip) in 4 h; assay type: functional
Mus musculus [34] = assay: Percent change from vehicle in locomotor activity in mice at 56 mg/kg (ip) in 1 h; assay type: functional
Mus musculus [35] = assay: Percent change from vehicle in locomotor activity in mice at 56 mg/kg (ip) in 2 h; assay type: functional
Mus musculus [36] = assay: Percent change from vehicle in locomotor activity in mice at 17 mg/kg (ip) in 1 h; assay type: functional
Mus musculus [37] = assay: Percent change from vehicle in locomotor activity in mice at 17 mg/kg (ip) in 2 h; assay type: functional
Mus musculus [38] = assay: Percent change from vehicle in locomotor activity in mice at 56 mg/kg (ip) in 4 h; assay type: functional
Mus musculus [39] = species on record: Mus musculus; assay: Effective dose for locomotor activity in mice in the peak hour.; assay type: functional
Rattus norvegicus [40] = assay: Drug discrimination effect of compound in rats, expressed as percent of rats choosing the cocaine lever at dose 1 mg/kg (ip); assay type: functional
Rattus norvegicus [41] = assay: Drug discrimination effect of compound in rats, expressed as percent of rats choosing the cocaine lever at dose 1.7 mg/kg (ip); assay type: functional
Rattus norvegicus [42] = assay: Drug discrimination effect of compound in rats, expressed as percent of rats choosing the cocaine lever at dose 5.6 mg/kg (ip); assay type: functional
Rattus norvegicus [43] = assay: Effective dose for drug discrimination effect in rat (ip); assay type: functional
In short: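 Cocaine-trained rat drug discrimination, FR10, 10-min sessions. Compound in 0.5% methyl cellulose given ip 15 min before session, usually to 7-8 rats per dose. Doses were raised from ≤20% to ≥80% cocaine-lever choice, capped at 30 mg/kg, >50% loss of pressing, or side effects.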

Mus musculus [44] = assay: Percent change from vehicle in locomotor activity in mice at 17 mg/kg (ip) in 4 h; assay type: functional
Mus musculus [45] = assay: Percent change from vehicle in locomotor activity in mice at 56 mg/kg (ip) in 3 h; assay type: functional

Sequence of Sodium-dependent dopamine transporter (P23977 whole entry): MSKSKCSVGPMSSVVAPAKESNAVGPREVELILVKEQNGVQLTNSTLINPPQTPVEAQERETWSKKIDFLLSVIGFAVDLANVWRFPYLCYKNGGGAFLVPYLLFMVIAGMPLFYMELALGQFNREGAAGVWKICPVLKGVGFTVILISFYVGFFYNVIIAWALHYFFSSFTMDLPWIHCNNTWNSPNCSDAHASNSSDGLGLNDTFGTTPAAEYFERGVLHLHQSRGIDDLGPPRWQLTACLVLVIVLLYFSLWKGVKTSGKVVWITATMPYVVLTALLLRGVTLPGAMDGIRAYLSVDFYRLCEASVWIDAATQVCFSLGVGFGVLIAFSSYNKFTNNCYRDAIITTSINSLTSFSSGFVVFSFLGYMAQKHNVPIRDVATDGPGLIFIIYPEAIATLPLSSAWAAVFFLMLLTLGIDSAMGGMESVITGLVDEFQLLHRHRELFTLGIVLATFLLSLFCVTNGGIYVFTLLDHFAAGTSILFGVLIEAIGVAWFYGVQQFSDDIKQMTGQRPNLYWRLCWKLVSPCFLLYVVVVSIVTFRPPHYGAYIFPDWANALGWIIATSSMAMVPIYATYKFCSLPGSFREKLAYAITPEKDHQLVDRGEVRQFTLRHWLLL
Sequence of Norepinephrine transporter (Q9WTR4 whole entry): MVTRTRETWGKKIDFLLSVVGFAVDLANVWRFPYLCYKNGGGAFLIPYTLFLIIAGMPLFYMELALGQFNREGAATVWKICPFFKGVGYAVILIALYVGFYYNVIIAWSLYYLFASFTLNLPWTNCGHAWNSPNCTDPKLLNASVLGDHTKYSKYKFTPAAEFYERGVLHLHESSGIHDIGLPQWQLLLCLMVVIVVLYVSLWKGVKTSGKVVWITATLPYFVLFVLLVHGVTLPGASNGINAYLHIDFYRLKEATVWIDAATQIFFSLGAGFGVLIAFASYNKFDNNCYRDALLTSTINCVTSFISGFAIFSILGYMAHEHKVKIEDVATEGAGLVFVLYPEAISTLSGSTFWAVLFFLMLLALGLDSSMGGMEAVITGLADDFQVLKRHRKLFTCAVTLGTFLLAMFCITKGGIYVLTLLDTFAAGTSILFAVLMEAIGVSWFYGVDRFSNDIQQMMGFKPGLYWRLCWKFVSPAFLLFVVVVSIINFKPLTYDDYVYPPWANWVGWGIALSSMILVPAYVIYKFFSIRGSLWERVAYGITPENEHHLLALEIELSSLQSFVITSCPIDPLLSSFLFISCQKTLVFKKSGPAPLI
Sequence of Sodium-dependent serotonin transporter (P31652 whole entry): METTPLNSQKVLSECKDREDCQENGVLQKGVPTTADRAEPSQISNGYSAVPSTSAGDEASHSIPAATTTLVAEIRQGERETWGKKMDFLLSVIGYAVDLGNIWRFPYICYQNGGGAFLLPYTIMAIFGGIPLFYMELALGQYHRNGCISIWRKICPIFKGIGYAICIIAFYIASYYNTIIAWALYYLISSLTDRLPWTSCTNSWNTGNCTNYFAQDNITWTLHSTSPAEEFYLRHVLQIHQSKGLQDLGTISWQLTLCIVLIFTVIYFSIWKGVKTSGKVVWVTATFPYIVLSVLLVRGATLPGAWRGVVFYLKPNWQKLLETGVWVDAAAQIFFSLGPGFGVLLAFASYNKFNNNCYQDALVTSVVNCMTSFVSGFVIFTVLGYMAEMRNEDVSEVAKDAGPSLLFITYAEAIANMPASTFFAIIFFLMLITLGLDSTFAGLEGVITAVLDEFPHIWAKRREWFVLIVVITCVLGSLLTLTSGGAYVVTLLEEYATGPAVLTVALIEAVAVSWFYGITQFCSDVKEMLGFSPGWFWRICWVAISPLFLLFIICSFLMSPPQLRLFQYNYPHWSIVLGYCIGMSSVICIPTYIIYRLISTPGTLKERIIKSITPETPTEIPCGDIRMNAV

Question: For `Cc1ccc(-c2cc(C3C(c4ccc(C)cc4)CC4CCC3N4C)on2)cc1` (configuration not stated), which IC50 [1] is on record?
Answer: 0.013 µM

Question: What about the Change (Mus musculus [2]) of the same compound?
Answer: 1%

Question: What about the Change (Mus musculus [3]) of the same compound?
Answer: 10%

Question: What about the Change (Mus musculus [4]) of the same compound?
Answer: 73%

Question: What about the Change (Mus musculus [5]) of the same compound?
Answer: 29%

Question: And the Change (Mus musculus [6])?
Answer: -19%

Question: And the Change (Mus musculus [7])?
Answer: -26%

Question: What about the Change (Mus musculus [8]) of the same compound?
Answer: -37%

Question: What about the Change (Mus musculus [9]) of the same compound?
Answer: -43%

Question: What about the Change (Mus musculus [10]) of the same compound?
Answer: -17%

Question: And the Change (Mus musculus [11])?
Answer: 60%

Question: What about the Change (Mus musculus [12]) of the same compound?
Answer: 102%

Question: What about the Change (Mus musculus [13]) of the same compound?
Answer: -48%

Question: What about the Change (Mus musculus [14]) of the same compound?
Answer: -5%

Question: What about the Change (Mus musculus [15]) of the same compound?
Answer: -6%

Question: And the Change (Mus musculus [16])?
Answer: 76%

Question: What about the Change (Mus musculus [17]) of the same compound?
Answer: -30%

Question: What about the Change (Mus musculus [18]) of the same compound?
Answer: -30%

Question: What about the Change (Mus musculus [19]) of the same compound?
Answer: 34%

Question: And the Change (Mus musculus [20])?
Answer: -38%

Question: What about the Change (Mus musculus [21]) of the same compound?
Answer: -7%

Question: What about the ED50 (Mus musculus [22]) of the same compound?
Answer: inactive

Question: And the IC50 [23]?
Answer: > 100 µM

Question: And the Drug discrimination effect (Rattus norvegicus [24])?
Answer: 0%

Question: And the Drug discrimination effect (Rattus norvegicus [25])?
Answer: 33%

Question: And the Drug discrimination effect (Rattus norvegicus [26])?
Answer: 0%

Question: And the Drug discrimination effect (Rattus norvegicus [27])?
Answer: 67%

Question: And the IC50 [28]?
Answer: > 100 µM

Question: `COC(=O)[C@@H]1C2CC[C@@H](C[C@@H]1OC(=O)c1ccccc1)N2C` (single isomer, unassigned) [COCAINE] was tested. Which Change (Mus musculus [29]) did it give?
Answer: -53%

Question: And the Change (Mus musculus [30])?
Answer: 5%

Question: And the Change (Mus musculus [31])?
Answer: -26%

Question: What about the Change (Mus musculus [32]) of the same compound?
Answer: -53%

Question: What about the Change (Mus musculus [33]) of the same compound?
Answer: -1%

Question: And the Change (Mus musculus [34])?
Answer: 452%

Question: What about the Change (Mus musculus [35]) of the same compound?
Answer: 201%

Question: And the Change (Mus musculus [36])?
Answer: 179%

Question: And the Change (Mus musculus [37])?
Answer: -7%

Question: And the Change (Mus musculus [38])?
Answer: -24%

Question: And the ED50 (Mus musculus [39])?
Answer: 18.8 mg/kg

Question: What about the Drug discrimination effect (Rattus norvegicus [40]) of the same compound?
Answer: 21%

Question: And the Drug discrimination effect (Rattus norvegicus [41])?
Answer: 32%

Question: And the Drug discrimination effect (Rattus norvegicus [24])?
Answer: 97%

Question: What about the Drug discrimination effect (Rattus norvegicus [26]) of the same compound?
Answer: 59%

Question: And the Drug discrimination effect (Rattus norvegicus [42])?
Answer: 82%

Question: What about the ED50 (Rattus norvegicus [43]) of the same compound?
Answer: 2.64 mg/kg

Question: And the Change (Mus musculus [44])?
Answer: -26%

Question: And the Change (Mus musculus [45])?
Answer: -47%
